High-throughput results from PubChem.
The sample as a whole holds a higher share of hits than the screen did.
IDH1 mut inh: IDH1 R132H (human) inhibition; IDH1 R132H reductase, diaphorase/resazurin fluorescence, 60 min; inhibition, % at 10 µM; O75874; 70,000 tested, 0.18% active; AID 624101; in the data active = inhibition above about 34%; inconclusive = no clear call, values can overlap the other calls; inactive = below about 11%;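 also: 0% = DMSO and 100% = no enzyme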
Target sequence (O75874 whole entry R132H): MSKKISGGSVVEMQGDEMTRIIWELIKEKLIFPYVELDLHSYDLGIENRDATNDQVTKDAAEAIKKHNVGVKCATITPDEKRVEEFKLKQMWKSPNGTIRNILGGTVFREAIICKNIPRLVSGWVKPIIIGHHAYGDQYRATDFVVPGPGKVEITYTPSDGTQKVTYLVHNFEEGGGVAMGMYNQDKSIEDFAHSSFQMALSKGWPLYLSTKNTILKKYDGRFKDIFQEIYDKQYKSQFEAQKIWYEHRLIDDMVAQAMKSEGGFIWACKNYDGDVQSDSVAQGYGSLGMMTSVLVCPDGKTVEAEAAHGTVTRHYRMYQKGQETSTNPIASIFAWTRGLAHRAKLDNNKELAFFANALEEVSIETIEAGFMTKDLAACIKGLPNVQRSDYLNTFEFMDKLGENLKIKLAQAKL
T cruzi growth: inhibitors of T. cruzi proliferation; T. cruzi beta-gal in NIH3T3, GalScreen luminescence, 90 h; inhibition, % at 8.34 µM; 77,000 tested, 5.9% active;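 active = mean inhibition above about 93%, with at least 55% of replicates each passing it, limit read from the data, passing the limit was not always enough; inconclusive = only one of those two conditions holds; inactive = neither condition holds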
KDM4C inh: KDM4C (human) demethylase inhibition; Q9H3R0; GST-KDM4C 2-372, H3K9me3 peptide, LANCE TR-FRET; inhibition, % at 12.5 µM; 96,000 tested, 0.15% active; AID 720574;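 active = mean replicate inhibition above about 25%, with at least 55% of replicates also reaching it, limit read from the data, passing the limit was not always enough; inconclusive = only one of those two conditions met; inactive = neither condition met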
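material = GST-tagged GASC-1 (JMJD2C) catalytic fragment, aa 2-372 | amount = enzyme final amount 10 nM | medium = HEPES buffer, pH 7.5, plus ascorbate | also added = H3K9me3 peptide substrate, Fe(II), 2-oxoglutarate | dosing = single dose | times = 30 min demethylation and 1 h detection at room temperature | detection = LANCE TR-FRET | read-out basis = Fall in 671/618 emission ratio as inhibition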
The depositor's hits bear a star; ! = repeats disagree.

Screening C[C@@H]1CCCCO[C@@H](CN(C)C(=O)Nc2ccc(F)cc2)[C@H](C)CN([C@H](C)CO)C(=O)c2cc(NC(=O)Nc3ccccc3)ccc2O1 returned T cruzi growth 112* and KDM4C inh 1.
`Cc1cccc(N(CC(=O)Nc2ccc(Cl)c(Cl)c2)S(C)(=O)=O)c1` gave IDH1 mut inh 0.
`N#Cc1cccc(-c2ccc(C3[C@@H]4CN(S(=O)(=O)c5ccc(F)cc5)C[C@H]3N4)cc2)c1` (stereo partly specified) gave KDM4C inh 34*!.
`CC(C)CC#Cc1ccc2c(c1)O[C@H](CN(C)Cc1ccc(F)cc1)[C@@H](C)CN([C@H](C)CO)S2(=O)=O` gave IDH1 mut inh 1, T cruzi growth 49 and KDM4C inh 0.
O=C(NO)c1cccc(C(=O)N/N=C/c2ccc3ccccc3n2)c1 was read as IDH1 mut inh 0.
For Cc1ccc(S(=O)(=O)N(C)C[C@H]2OCCCC[C@H](C)Oc3ccc(NS(=O)(=O)c4ccc(F)cc4)cc3C(=O)N([C@@H](C)CO)C[C@H]2C)cc1 the results were IDH1 mut inh 2, T cruzi growth 115* and KDM4C inh -1.
`C/C=C/c1ccc([C@H]2[C@@H](C#N)N(S(=O)(=O)c3cccc(F)c3)[C@H]2CO)cc1` gave T cruzi growth 95 and KDM4C inh 0.
Screening COc1cccc(NC(=O)CNC(=O)c2ccco2)c1 returned IDH1 mut inh 0.
COc1ccc(CNC(=O)C[C@H]2C[C@H]3c4cc(N(C)C)ccc4O[C@H]3[C@H](CO)O2)cc1 was read as IDH1 mut inh -1, T cruzi growth -45 and KDM4C inh 19.
Screening C=CCN1C(=O)[C@@]2(O[C@@H](CCn3cc(CCO)nn3)[C@H]([Si](C)(C)c3ccc(OC)cc3)[C@H]2C)c2cc(NC(=O)c3ccc(OC)cc3)ccc21 returned IDH1 mut inh 66*.
C[C@@H]1CCCCO[C@@H](CN(C)S(=O)(=O)c2ccc(Cl)cc2)[C@@H](C)CN([C@H](C)CO)C(=O)c2cc(NC(=O)C3CCCCC3)ccc2O1 was read as T cruzi growth -11 and KDM4C inh -2.
Screening OC[C@H]1[C@@H](c2ccc(-c3ccccc3)cc2)[C@H]2CN(Cc3cncnc3)CCCCN21 returned T cruzi growth 62 and KDM4C inh 1.
Screening Cc1nc2ccccn2c1-c1ccnc(SCC(=O)N(c2ccccc2)C2CCCCC2)n1 returned IDH1 mut inh 1.
For COc1ccc(NC(=O)N(C)C[C@@H]2OCCCC[C@H](C)Oc3ccc(NC(=O)Nc4ccc(C(F)(F)F)cc4)cc3C(=O)N([C@@H](C)CO)C[C@@H]2C)cc1 the results were IDH1 mut inh 0, T cruzi growth 120* and KDM4C inh -2.
`C[C@@H]1CN([C@@H](C)CO)C(=O)c2cc(NC(=O)Nc3ccc(C(F)(F)F)cc3)ccc2O[C@@H](C)CCCCO[C@@H]1CN(C)CC1CCCCC1` gave IDH1 mut inh 1, T cruzi growth 100* and KDM4C inh -5.
For C[C@@H]1CCCCO[C@@H](CN(C)C(=O)Cc2ccccc2)[C@@H](C)CN([C@H](C)CO)C(=O)c2cc(NC(=O)Nc3ccc(F)cc3)ccc2O1 the results were IDH1 mut inh 0 and KDM4C inh -3.
C=CCn1c(=O)c(C(=O)NCCO)c(O)c2ccccc21 was read as IDH1 mut inh 1.
Screening O=C(CCCCCCC(=O)Nc1ccccc1O)N/N=C/C=C/c1ccccc1 returned IDH1 mut inh 0.
For COc1cccc(S(=O)(=O)N(C)C[C@H]2OCc3cn(nn3)CCCC(=O)N([C@@H](C)CO)C[C@H]2C)c1 the results were T cruzi growth 43 and KDM4C inh 0.
C[C@H]1CN([C@@H](C)CO)C(=O)c2cccc(NC(=O)Nc3ccccc3)c2O[C@@H]1CN(C)Cc1ccc(Oc2ccccc2)cc1 was read as IDH1 mut inh 1 and T cruzi growth 81.
O=C1C(=O)N(Cc2ccco2)C(c2cccc(Cl)c2)C1C(=O)c1ccco1 (stereo unspecified) was read as IDH1 mut inh 1.
`CN1[C@@H]2c3ccc(-c4cccc(F)c4)c(=O)n3C[C@@H]2[C@@H](CO)[C@@H]1C(=O)NCc1ccccn1` gave T cruzi growth 77 and KDM4C inh 10.
`Cc1ccc(-n2c(=O)c3c4c(sc3n3c(SCC(=O)c5ccc(F)cc5)nnc23)CCCC4)cc1` gave IDH1 mut inh 0.
`CC(=O)c1c(C)n(-c2ccc(C)cc2)c2ccc(OC(=O)CN3C(=O)c4ccccc4C3=O)cc12` gave IDH1 mut inh 1.
Screening Cc1cccc(-c2nnc(SCC(=O)Nc3cc([N+](=O)[O-])ccc3C)o2)c1 returned IDH1 mut inh 0.
Screening Fc1ccc(-c2ccc(C3[C@@H]4CN(Cc5ccccc5)C[C@H]3N4)cc2)cc1 (stereo partly specified) returned KDM4C inh 41*!.
C=CC(C)(C)[C@@]12CC(=O)C(=O)N3/C(=C/c4cnc[nH]4)C(=O)N[C@]31N(OC)c1ccccc12 was read as IDH1 mut inh 26.
Cc1noc(C)c1NC(=O)N(C)C[C@@H]1OCCCC[C@@H](C)Oc2ccc(NS(=O)(=O)c3c(C)noc3C)cc2C(=O)N([C@H](C)CO)C[C@@H]1C was read as T cruzi growth -39 and KDM4C inh 0.
For CO[C@@H]1CN(C)C(=O)c2ccc(NC(=O)NC(C)C)cc2OC[C@H](C)N(C(=O)CC2CC2)C[C@@H]1C the results were IDH1 mut inh 7, T cruzi growth -39 and KDM4C inh 51*.
C[C@@H]1CN([C@@H](C)CO)C(=O)c2cc(NC(=O)Nc3ccc4c(c3)OCO4)ccc2O[C@@H](C)CCCCO[C@H]1CN(C)C(=O)Cc1ccccc1 was read as T cruzi growth -38 and KDM4C inh 0.
CN(C)CCCN1C(=O)C(=O)C(C(=O)c2ccco2)C1c1ccc([N+](=O)[O-])cc1 (stereo unspecified) was read as IDH1 mut inh 0.
Cn1c(SCC(=O)c2cc(C(C)(C)C)c(O)c(C(C)(C)C)c2)nnc1-c1ccncc1 was read as IDH1 mut inh -1.
CO[C@H]1CN(C)C(=O)c2cc(NC(C)=O)ccc2OC[C@@H](C)N(C(=O)CC2CC2)C[C@H]1C was read as IDH1 mut inh 85*, T cruzi growth 9 and KDM4C inh 38*.
`CN(C)c1ccc2c(c1)[C@@H]1C[C@@H](CC(=O)NCc3ccc(Oc4ccccc4)cc3)O[C@@H](CO)[C@@H]1O2` gave IDH1 mut inh -1, T cruzi growth 127* and KDM4C inh 5.
`COc1cc2c(cc1NC(=O)CN(C)S(=O)(=O)c1ccc(C)cc1)oc1ccccc12` gave IDH1 mut inh 0.
Screening C[C@@H]1CN([C@H](C)CO)C(=O)c2cc(NC(=O)Nc3ccccc3)ccc2O[C@@H](C)CCCCO[C@@H]1CN(C)C(=O)Cc1ccccc1 returned IDH1 mut inh 0, T cruzi growth -6 and KDM4C inh -1.
Screening C[C@@H]1CCCCO[C@@H](CN(C)C(=O)Nc2cccc3ccccc23)[C@H](C)CN([C@H](C)CO)C(=O)c2cc(NC(=O)Nc3ccc(C(F)(F)F)cc3)ccc2O1 returned T cruzi growth 109* and KDM4C inh 0.
